The test system of one assay is MCF7-hS1R cells. The assay can be described thus: Bradykinin. The format is cell-based, human. To be noted: pre-treatment with sigma ligand.
The subject of the next assay is MN9D cells. The experiment in a line: BDNF secretion via in situ ELISA. The format is cell-based. To be noted: for Efficacy of BDNF secretion / Stimulation of BDNF secretion (in words): 10 μM, MN9D cells; for Efficacy of BDNF secretion: normalized to the maximal response of 10 μM 4-PPBP. On the technique in general: ELISA stands for enzyme-linked immunosorbent assay.

For the next assay, the target named is human S1R (Homo sapiens, UniProt Q99720). The assay can be described thus: Radioligand competition binding with [3H]-. To be noted: for Pseudo-Hill slope at the S1R: competition with [3H]-(+)-pentazocine; for S2R/S1R ratio (Ki S2R / Ki S1R): selectivity for S1R over S2R, fold. In general terms: Loss of bound radioactivity is the signal in a displacement assay; it reports binding, not function.

The test system of the next assay is PC-6-15 cells. The experiment in a line: NGF induced neurite sprouting. The format is cell-based, rat. To be noted: for Effect on neurite sprouting, ligand alone / Potentiation of NGF induced neurite sprouting: 24 hours; for Effect on neurite sprouting, ligand alone: 0.5% serum; for Potentiation of NGF induced neurite sprouting: co-treated with 0.3 ng/mL NGF. The method in brief: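 PC12-derived PC-6-15 cells overexpressing trkA, kept in RPMI1640 with 10% horse serum, 5% FBS and 0.1 mg/mL G418. Plated on type I collagen in 0.5% serum medium. Treated 24 hours in duplicate with vehicle (DMSO 1:1000 v/v), test compound, NGF (0.3–100 ng/mL concentration-response), or test compound plus 0.3 ng/mL NGF. Neurite length/cell was total traced neurite length divided by total cell count.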

The next assay has as its target human S2R (Homo sapiens, UniProt Q5BJF2). The assay can be described thus: Radioligand competition binding with [3H]-DTG at the S2R. To be noted: for Pseudo-Hill slope at the S2R: competition with [3H]-DTG.
[1] abbreviates: read-out: S1R affinity (Ki), displacement of 0.5 nM [3H]-(+)-pentazocine, MCF-7-S1R, mean ± SEM.
Setting [2] is: 15 nM BD1063, Fractional Occupancy = [ligand]/([ligand]+Ki).

Entries after “also recorded” stand apart in the source; their conditions may differ. Read-outs that look alike come from different tables or passages of the source.

human S2R, sequence (Q5BJF2 whole entry): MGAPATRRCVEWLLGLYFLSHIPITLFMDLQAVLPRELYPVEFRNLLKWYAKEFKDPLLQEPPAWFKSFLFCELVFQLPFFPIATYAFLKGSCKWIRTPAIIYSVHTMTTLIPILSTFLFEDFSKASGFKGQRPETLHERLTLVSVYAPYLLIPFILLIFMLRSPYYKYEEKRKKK
human S1R, sequence (Q99720 whole entry): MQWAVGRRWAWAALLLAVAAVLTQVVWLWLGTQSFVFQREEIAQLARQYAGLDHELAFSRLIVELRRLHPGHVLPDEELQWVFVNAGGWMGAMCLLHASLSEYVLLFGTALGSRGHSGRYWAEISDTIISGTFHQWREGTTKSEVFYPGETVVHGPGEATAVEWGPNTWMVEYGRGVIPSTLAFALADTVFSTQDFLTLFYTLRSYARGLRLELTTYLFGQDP

In the case of `c1ccc(CCCCN2CCC(c3ccccc3)CC2)cc1` [4-PPBP], the “Effect of sigma ligand on the bradykinin calcium response” value with MCF7-hS1R cells was “no significant potentiation or suppression”. In the assay on MN9D cells (10 μM 4-PPBP, 24 hrs, mean ± SEM, n = 3–10, baseline 75.4 ± 6.9), the “Secreted BDNF at maximal stimulation” value was 128.6 ± 12.8 pg/mL. Also, in the assay on MN9D cells (24 hrs, mean ± SEM), the “Efficacy of BDNF secretion” value is 1. The “Stimulation of BDNF secretion (in words)” value with MN9D cells is “robust BDNF secretion response”. In addition, the “Pseudo-Hill slope at the S1R” value on human S1R was −3.1. For the same molecule, in the assay with PC-6-15 cells, the “Effect on neurite sprouting, ligand alone” value (“Effect on neurite sprouting” below) is “unable to stimulate neurite sprouting” and the “Potentiation of NGF induced neurite sprouting” value (“Potentiation” below) is listed as “neither 4-PPBP or promethazine enhanced NGF induced sprouting; also recorded: nor did it potentiate NGF induced sprouting”. Also, the “Pseudo-Hill slope at the S2R” value on human S2R was “near unity”.
As for `CCCN(CCC)CCc1ccc(OC)c(OCCc2ccccc2)c1` [NE-100], the “Effect of sigma ligand on the bradykinin calcium response” value in the assay with MCF7-hS1R cells was “no significant potentiation or suppression”. Also, at human S1R, the “Pseudo-Hill slope at the S1R” value is reported as −3.1. The “Pseudo-Hill slope at the S2R” value on human S2R is reported as “near unity”.
As to `CCC(C/C=C/c1ccccc1)(c1ccccc1)N(C)CC1CC1` (single isomer, unassigned; (+)) [(+)-Igmesine], the “Efficacy of BDNF secretion” value with MN9D cells (24 hrs, mean ± SEM) came to 0.42 ± 0.03. In addition, the “Stimulation of BDNF secretion (in words)” value with MN9D cells is “BDNF secreting activity”. For the same molecule, in the assay on MN9D cells (compound 10 μM + 15 nM BD1063, MN9D cells), the “Reversal of the BDNF response by S1R-selective concentration of BD1063” value is on record as “could be reversed”. Moreover, the Ki – broadly, the dissociation constant of the complex between target and ligand, obtained from inhibition or displacement – at human S1R (setting [1]) was 9.2 ± 2.2 nM. On human S1R, the “S2R/S1R ratio (Ki S2R / Ki S1R)” value is reported as 18.
As to `CC(CN1c2ccccc2Sc2ccccc21)N(C)C` (stereo not drawn) [Promethazine], the Emax at 10 µM in the assay with MN9D cells (MN9D, read-out: Efficacy for BDNF secretion, % of the maximum response) amounted to 103%. The “Potentiation” value with PC-6-15 cells is listed as “neither 4-PPBP or promethazine enhanced NGF induced sprouting”.
Turning to `COc1cc2c(cc1OC)C(=O)C(CC1CCN(Cc3ccccc3)CC1)C2` (stereo not drawn) [Donepezil], the “Stimulation of BDNF secretion (in words)” value in the assay with MN9D cells is on record as “BDNF secreting activity”.
As to `CCN(CC)CCOCCOC(=O)C1(c2ccccc2)CCCC1` [Carbetapentane], in the assay on MN9D cells (24 hrs, mean ± SEM), the “Efficacy of BDNF secretion” value was 0.73 ± 0.05. On human S1R, the Ki is 19.8 ± 2.3 nM and the “S2R/S1R ratio (Ki S2R / Ki S1R)” value worked out at 3. In addition, in the assay with PC-6-15 cells, the “Effect on neurite sprouting” value is on record as “none of them had any effect” and the “Potentiation” value is “none of them had any effect”. Moreover, at human S2R, the Ki is 55.7 ± 3.8 nM.
Regarding `CCN(CC)CCOCCOC(=O)C(CC)(CC)c1ccccc1` [Oxeladin], the Ki amounted to 25 ± 4.3 nM at human S1R and 148 ± 64 nM on human S2R.
For `COCCCC/C(=N\OCCN)c1ccc(C(F)(F)F)cc1` [fluvoxamine], in the assay on PC-6-15 cells, the “Effect on neurite sprouting” value is listed as “none of them had any effect” and the “Potentiation” value was “none of them had any effect”.
(+)-SKF10047: in the assay with MCF7-hS1R cells, the “Effect of sigma ligand on the bradykinin calcium response” value was “no significant potentiation or suppression”.
Regarding `CCCCOCCOC(=O)C(c1ccccc1)N(CC)CC` (stereo not drawn) [Cas# 1796909-31-3, 2-Butoxyethyl 2-(diethylamino)-2-phenylacetate], the “Stimulation of BDNF secretion (in words)” value with MN9D cells is listed as “BDNF secreting activity”.
Turning to `O=C(OCCN1CCOCC1)C1(c2ccccc2)CCCCC1` [PRE-084], the “Effect of sigma ligand on the bradykinin calcium response” value in the assay on MCF7-hS1R cells is reported as “no significant potentiation or suppression”. The “Stimulation of BDNF secretion (in words)” value in the assay with MN9D cells was “no effect; also recorded: failed to stimulate BDNF secretion; also recorded: no activity”. Also, at human S1R, the “Pseudo-Hill slope at the S1R” value is −0.98. Moreover, in the assay with PC-6-15 cells, the “Effect on neurite sprouting” value is “none of them had any effect” and the “Potentiation” value is given as “none of them had any effect”. Besides, the “Pseudo-Hill slope at the S2R” value at human S2R is given as “near unity”.
With `CN1CCN(CCc2ccc(Cl)c(Cl)c2)CC1` [BD1063], the “Effect of sigma ligand on the bradykinin calcium response” value in the assay on MCF7-hS1R cells is reported as “no significant potentiation or suppression”. The “Calculated S1R occupancy” value at human S1R (setting [2]) is on record as 74%. On human S1R, the “Pseudo-Hill slope at the S1R” value is recorded as “equal to unity” and the “S2R/S1R ratio (Ki S2R / Ki S1R)” value amounted to 38. Moreover, on human S1R (setting [1]), the Ki was found to be 5.6 ± 0.5 nM. Also, the “Calculated S2R occupancy” value at human S2R (setting [2]) is 7%. The “Pseudo-Hill slope at the S2R” value on human S2R is on record as “near unity”.
Regarding `CCC(C(=O)OCCOCCN(CC)CC)c1ccccc1` (stereo not drawn) [Butamirate], the “Stimulation of BDNF secretion (in words)” value in the assay with MN9D cells is “completely abolished the BDNF secretion activity”. Moreover, the Ki came out at 17.2 ± 1.7 nM on human S1R and 214 ± 41 nM at human S2R.

B1: NGF: nerve growth factor (βNGF, EMD Millipore) (protein, UniProt P01139 122-241, looked up)
Beta-nerve growth factor: SSTHPVFHMGEFSVCDSVSVWVGDKTTATDIKGKEVTVLAEVNINNSVFRQYFFETKCRASNPVESGCRGIDSKHWNSYCTTTHTFVKALTTDEKQAAWRFIRIDTACVCVLSRKATRRG
modifications: beta-NGF
As for B1, in the assay on PC-6-15 cells (0.3 to 100 ng/mL tested), the “Lowest concentration tested that induced neurite sprouting” value is reported as 0.3 ng/mL.

The values above are taken from article PMC9358981 (Journal of pharmacological and toxicological methods, 2021).
